Results published in ChEMBL document CHEMBL1127457, “Nonpeptide renin inhibitors with good intraduodenal bioavailability and efficacy in dog” (J Med Chem, 1994).

What was measured:
[1] = biological target: Renin (Mustela putorius furo); assay: Tested in vitro for its ability to inhibit the ferret plasma renin
[2] = biological target: T1, Renin (Rattus norvegicus, UniProt P08424); assay: (§1) Tested in vitro for its ability to inhibit the rat plasma renin; format: cell-free
T1 sequence (P08424 whole entry): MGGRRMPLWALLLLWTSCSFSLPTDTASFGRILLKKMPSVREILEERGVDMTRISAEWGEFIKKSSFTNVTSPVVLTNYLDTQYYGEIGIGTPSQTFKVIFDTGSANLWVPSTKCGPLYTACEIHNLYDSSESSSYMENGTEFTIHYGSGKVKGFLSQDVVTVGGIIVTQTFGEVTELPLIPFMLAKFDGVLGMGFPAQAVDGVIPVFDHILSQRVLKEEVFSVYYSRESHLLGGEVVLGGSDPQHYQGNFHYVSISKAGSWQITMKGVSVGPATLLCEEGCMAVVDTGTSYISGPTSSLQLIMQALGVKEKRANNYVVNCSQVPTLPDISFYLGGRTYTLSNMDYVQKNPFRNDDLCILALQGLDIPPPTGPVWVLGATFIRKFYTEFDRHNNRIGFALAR
Outline: (§2)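 IC50 against renin in plasma from the named species (dog, ferret, human, rat); single determination in most cases.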

[3] = biological target: Renin (Canis familiaris); assay: Tested in vitro for its ability to inhibit the dog plasma renin
[4] = biological target: T2, Renin (Homo sapiens, UniProt P00797); assay: Tested in vitro for its ability to inhibit the human plasma renin; format: cell-free
T2 sequence (P00797 whole entry): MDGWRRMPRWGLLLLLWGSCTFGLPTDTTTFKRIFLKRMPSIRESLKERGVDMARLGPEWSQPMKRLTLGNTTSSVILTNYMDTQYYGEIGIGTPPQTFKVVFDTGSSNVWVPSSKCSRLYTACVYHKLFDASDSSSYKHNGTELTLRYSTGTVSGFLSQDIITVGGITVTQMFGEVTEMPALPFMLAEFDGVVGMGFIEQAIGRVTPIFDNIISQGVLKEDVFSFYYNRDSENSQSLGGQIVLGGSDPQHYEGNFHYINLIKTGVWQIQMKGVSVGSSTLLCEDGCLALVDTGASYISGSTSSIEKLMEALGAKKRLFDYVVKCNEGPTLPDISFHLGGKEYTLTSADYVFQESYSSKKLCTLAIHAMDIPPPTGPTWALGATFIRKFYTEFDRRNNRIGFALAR
Outline: as §2

[5] = Average peak plasma concentration of compound after 10 mg/kg intraduodenal administration to rat
[6] = Partition coefficient (logD7.4); settings: octanol/water, pH 7.4
[7] = Average peak plasma concentration of compound after 1 mg/kg intravenous administration to rat
[8] = Average area under curve for the compound at 1 mg/kg dose after intravenous administration to rat; settings: in vivo
[9] = Oral bioavailability in rat; settings: in vivo; for bioavailability: intraduodenal, 10 mg/kg
[10] = Average area under curve for the compound at 10 mg/kg dose after intraduodenal administration to rat; settings: in vivo
[11] = Partition coefficient (logD6.5); settings: octanol/water, pH 6.5
[12] = Average area under curve for compound at 1 mg/kg dose intravenous administration to Ferret; settings: in vivo
[13] = Oral bioavailability in ferret; settings: in vivo
[14] = Average peak plasma concentration of compound after 10 mg/kg intraduodenal administration to Ferret
[15] = Average peak plasma concentration of compound after 1 mg/kg intravenous administration to Ferret
[16] = Average area under curve at 10 mg/kg dose after intraduodenal administration to Ferret; settings: in vivo
[17] = species: Homo sapiens; settings: Liver, Microsome
[18] = biological target: T1, Renin; assay: as §1; format: functional, cell-free
Outline: as §2

[19] = Average peak plasma concentration of compound after 1 mg/kg intravenous administration in salt depleted dog; settings: in vivo
[20] = Average peak plasma concentration of compound at 10 mg/kg intraduodenal administration in salt depleted dog; settings: in vivo
[21] = Average area under curve at 1 mg/kg intravenous administration to salt depleted dog; settings: in vivo
[22] = test system: Canis familiaris; assay: Mean arterial pressure response following 10 mg/kg intraduodenal administration to salt depleted dog; settings: in vivo, other
[23] = Average area under curve at 10 mg/kg intraduodenal administration to salt depleted dog; settings: in vivo
[24] = Oral bioavailability in dog (salt depleted); settings: in vivo
[25] = test system: Canis familiaris; assay: Mean arterial pressure response following 1 mg/kg intravenous administration to salt depleted dog; settings: in vivo

| Structure (SMILES) | IC50 [1] | IC50 [3] | IC50 [4] | Cmax ([5]; plasma) | logD [6] | Cmax ([7]; plasma) | AUC [8] | bioavailability [9] | AUC [10] | logD [11] | AUC [12] | bioavailability [13] | Cmax ([14]; plasma) | Cmax ([15]; plasma) | AUC [16] | Rate (nM min-1 (nM of cytochrome P450)-1) [17] | other results |
| --- | --- | --- | --- | --- | --- | --- | --- | --- | --- | --- | --- | --- | --- | --- | --- | --- | --- |
| CCCC[C@H](N[C@@H](Cc1ccccc1)C(=O)N1CCC(OCOC)CC1)C(=O)N[C@@H](CC1CCCCC1)[C@@H](O)C[C@H](C(=O)NCCc1ccccn1)C(C)C | 510 nM | 33 nM | 9.4 nM | – | – | – | – | – | – | – | – | – | – | – | – | – | IC50 [2]: 7 µM |
| CCCC[C@H](N[C@@H](Cc1ccccc1)C(=O)N1CCC(OCOC)CC1)C(=O)N[C@@H](CC1CCCCC1)[C@@H](O)C[C@H](C(=O)NCCNc1n[nH]c(N)n1)C(C)C | – | – | 6.1 nM | 190 ng/mL | 4.2 | 810 ng/mL | 318 ng·h/mL | 2% | 94.8 ng·h/mL | 4.1 | – | – | – | – | – | – | – |
| CCCC[C@H](N[C@@H](Cc1ccccc1)C(=O)N1CCC(OCOC)CC1)C(=O)N[C@@H](CC1CCCCC1)[C@@H](O)C[C@H](C(=O)NCCNc1noc(N)n1)C(C)C | – | – | 3.8 nM | – | 4.11 | – | – | – | – | 4.07 | 71.3 ng·h/mL | 7% | 110 ng/mL | 320 ng/mL | 54.8 ng·h/mL | – | – |
| CCCC[C@H](N[C@@H](Cc1ccccc1)C(=O)N1CCC(OCOC)CC1)C(=O)N[C@@H](CC1CCCCC1)[C@@H](O)C[C@H](C(=O)NCCC1CCCCC1)C(C)C | – | – | 40 nM | 30 ng/mL | > 5 | 140 ng/mL | 82 ng·h/mL | 4% | 37 ng·h/mL | > 5 | – | – | – | – | – | – | – |
| CCCC[C@H](N[C@@H](Cc1ccccc1)C(=O)N1CCC(OCOC)CC1)C(=O)N[C@@H](CC1CCCCC1)[C@@H](O)C[C@H](C(=O)NCCCn1ccnc1)C(C)C | 330 nM | 24 nM | – | – | – | – | – | – | – | – | – | – | – | – | – | – | IC50 [2]: 7.3 µM |
| CCCC[C@H](O[C@@H](Cc1ccccc1)C(=O)N1CCC(OCOC)CC1)C(=O)N[C@@H](CC1CCCCC1)[C@@H](O)C[C@H](C(=O)NCCCN1CCOCC1)C(C)C | – | – | – | – | – | – | – | – | – | 3.3 | – | – | – | – | – | 4.26 | – |
| CCCC[C@H](N[C@@H](Cc1ccccc1)C(=O)N1CCC(OCOC)CC1)C(=O)N[C@@H](CC1CCCCC1)[C@@H](O)C[C@H](C(=O)NCc1ccccc1)C(C)C | – | – | 14 nM | – | > 5 | – | 1540 ng·h/mL | 7% | 1100 ng·h/mL | > 5 | – | – | – | – | – | – | Cmax ([5]; in vivo): 930 ng/mL; Cmax ([7]; in vivo): 1660 ng/mL |
| CCCC[C@H](N[C@@H](Cc1ccccc1)C(=O)N1CCC(OCOC)CC1)C(=O)N[C@@H](CC1CCCCC1)[C@@H](O)C[C@H](C(=O)NCCN1CCCC1)C(C)C | – | – | 13 nM | > 480 ng/mL | > 5 | 1310 ng/mL | 340 ng·h/mL | > 25% | > 850 ng·h/mL | > 5 | 2750 ng·h/mL | 29% | 5500 ng/mL | 3900 ng/mL | 8220 ng·h/mL | – | – |
| CCCC[C@H](N[C@@H](Cc1ccccc1)C(=O)N1CCC(OCOC)CC1)C(=O)N[C@@H](CC1CCCCC1)[C@@H](O)C[C@H](C(=O)NCc1ccncc1)C(C)C | 940 nM | 59 nM | 7.8 nM | 460 ng/mL | > 5 | 2480 ng/mL | 653 ng·h/mL | 11% | 760 ng·h/mL | > 5 | – | – | – | – | – | 0.78 | IC50 [2]: 10 µM |
| CCCC[C@H](N[C@@H](Cc1ccccc1)C(=O)N1CCC(OCOC)CC1)C(=O)N[C@@H](CC1CCCCC1)[C@@H](O)C[C@H](C(=O)NCc1ccccn1)C(C)C | 1000 nM | 75 nM | 12 nM | 4570 ng/mL | > 5 | 6250 ng/mL | 3130 ng·h/mL | 21% | 6870 ng·h/mL | > 5 | 3030 ng·h/mL | 46% | 9120 ng/mL | 10000 ng/mL | 14100 ng·h/mL | 3.52 | IC50 [18]: > 10 µM |
| CCCC[C@H](N[C@@H](Cc1ccccc1)C(=O)N1CCC(OCOC)CC1)C(=O)N[C@@H](CC1CCCCC1)[C@@H](O)C[C@H](C(=O)NCc1cccnc1)C(C)C | – | – | – | – | > 5 | – | 228 ng·h/mL | – | 3670 ng·h/mL | > 5 | 827 ng·h/mL | > 98% | – | – | > 8170 ng·h/mL | 2.27 | Cmax ([14]; in vivo): > 4920 ng/mL; Cmax ([5]; in vivo): 2320 ng/mL; Cmax ([7]; in vivo): 560 ng/mL; F ([9]; po): 160%; Cmax ([15]; in vivo): 3480 ng/mL |
| CCCC[C@H](N[C@@H](Cc1ccccc1)C(=O)N1CCC(OCOC)CC1)C(=O)N[C@@H](CC1CCCCC1)[C@@H](O)C[C@H](C(=O)NCCCN1CCOCC1)C(C)C | – | – | – | – | – | – | 66.7 ng·h/mL | 36.3% | 235 ng·h/mL | 3.9 | 902 ng·h/mL | 75% | – | – | 6800 ng·h/mL | 4.14 | Cmax [19]: 4700 ng/mL; Cmax [20]: 1260 ng/mL; AUC [21]: 693 ng·h/mL; Arterial pressure [22]: 10803 % mmHg min; Cmax ([14]; in vivo): 4620 ng/mL; Cmax ([5]; in vivo): 190 ng/mL; AUC [23]: 4000 ng·h/mL; bioavailability [24]: 57%; Cmax ([15]; in vivo): 1550 ng/mL; Arterial pressure [25]: 8356 % mmHg min |
| CCCC[C@H](N[C@@H](Cc1ccccc1)C(=O)N1CCC(OCOC)CC1)C(=O)N[C@@H](CC1CCCCC1)[C@@H](O)C[C@H](C(=O)NCCN1CCCCC1)C(C)C | – | – | 14 nM | 360 ng/mL | > 5 | 1000 ng/mL | 352 ng·h/mL | 15% | 570 ng·h/mL | > 5 | 1680 ng·h/mL | 33% | 3730 ng/mL | 3600 ng/mL | 5680 ng·h/mL | 4.52 | – |
